Here are results for two molecules from ChEMBL document CHEMBL4819012, “Discovery of novel 2-aryl-3-sulfonamido-pyridines (HoAns) as microtubule polymerization inhibitors with potent antitumor activities” (Eur J Med Chem, 2021).

The structures appear in SMILES notation. Calls of active or inactive are those of the source. No cut-off for these calls is given here. Where only a bound is given, the exact number is not on record here.

One data set has as its system A549. Nature of the data set: Antiproliferative activity against human A549 cells assessed as cell viability measured after 72 hrs by MTS method. As to conditions: A549, 72 h. The class given is functional, cell-based. The method in brief:
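Log-phase cells plated at 5×10^3–6×10^3 per well for 24 h, then given graded compound concentrations in fresh medium for 72 h, five replicate wells. Medium replaced with medium containing 10% MTS, 30 min or more at 37 °C in dark; OD 490 nm read. IC50 by nonlinear regression; mean ± SD of at least three experiments.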

Data set [1] has as its system PANC-1. As to the kind of experiment: Induction of cell cycle arrest in human PANC-1 cells assessed as accumulation of cells in G1 phase at 0.5 uM measured after 24 hrs by PI staining based flow cytometry method (reference value: 31.35%). The class given is functional.
Another data set relates to HUVEC. Nature of the data set: Anti-vascular activity against human HUVEC cells assessed as inhibition of cell migration at 0.5 to 1 uM measured after 24 hrs by cell migration assay. The format is functional, cell-based. As to conditions: dose 0.5-1 µM.
Data set [2] concerns SW-620. Nature of the data set: Induction of apoptosis in human SW-620 cells assessed as necrotic cells at 0.5 uM measured after 24 hrs by PI/Annexin V staining based flow cytometry assay (reference value: 0.03%). The class given is functional.
Data set [3] concerns RKO. Nature of the data set: Induction of apoptosis in human RKO cells assessed as late apoptotic cells at 0.5 uM measured after 24 hrs by PI/Annexin V staining based flow cytometry assay (reference value: 0.81%). The class given is functional.
The nature of data set [4]: Inhibition of tubulin polymerization assessed as morphology changes from fusiform to roud at 1 uM measured 24 hrs by DAPI staining based immunoflourescence assay relative to ABT-751.
Data set [5] in a line: Toxicity against Athymic nude mouse xenografted with SW-620 cells assessed as toxicity in spleen at 25 mg/kg per two days, po measured after 20 days by H and E staining method. As to conditions: in vivo, 480 h, time 20 day. The format is organism-based. The method in brief:
(§1)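 At the end of the 20-day oral SW620 xenograft study (25 mg/kg every 2 days, n = 6), heart, liver, spleen, lung and kidney were fixed in 4% paraformaldehyde and embedded in paraffin. 4 μm sections stained with Mayer hematoxylin 5 min and eosin-phloxine 2 min, then examined by light microscopy.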

Data set [6] has as its system RKO. Nature of the data set: Induction of apoptosis in human RKO cells assessed as viable cells at 0.5 uM measured after 24 hrs by PI/Annexin V staining based flow cytometry assay (reference value: 96.6%). The class given is functional. As to conditions: read-out: Activity.
Data set [7] deals with Tubulin beta (Homo sapiens) (UniProt P68371+Q9H4B7+Q13509+P04350+Q3ZCM7+P07437+Q13885+Q9BVA1+Q9BUF5+A6NNZ2). Nature of the data set: Inhibition of N,N'-Ethylenebis(iodoacetamide) binding to beta tubulin in human SW-620 cells preincubated for 2 hrs followed by addition of EBI and measured after 2 hrs by western blot assay. The format is cell-based. As to conditions: dose 10-40 µM. The method in brief:
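SW620 cells (5×10^5 per well) pretreated for 2 h with 10, 20 or 40 μM of test agent or DMSO, then given 100 μM EBI for 2 h. Lysed in SDS loading buffer. β-tubulin and β-tubulin–EBI adduct bands resolved by western blot probed with anti-β-tubulin.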

Data set [8] relates to RKO. Nature of the data set: Antiproliferative activity against human RKO cells assessed as inhibition of cell proliferation measured after 24 hrs by crystal violet staining based colony-formation assay. The format is functional. As to conditions: dose 0.125-1 µM. The method in brief:
(§2)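 RKO or SW620 cells plated at 1000 cells/well overnight, exposed to 0.125–1 µM for 24 h, then grown 10 days in fresh medium. Colonies fixed in methanol 15 min, stained with 0.1% crystal violet 30 min, photographed; colonies of more than 50 cells counted.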

For data set [9], the system named is SW-620. As to the kind of experiment: Antiproliferative activity against human SW-620 cells assessed as inhibition of cell proliferation measured after 24 hrs by crystal violet staining based colony-formation assay. As to conditions: dose 0.125-1 µM. The format is functional. The method in brief:
as §2

The subject of data set [10] is SW-620. Nature of the data set: Induction of cell cycle arrest in human SW-620 cells assessed as accumulation of cells in S phase at 0.5 uM measured after 24 hrs by PI staining based flow cytometry method (reference value: 46.12%). The format is functional.
Data set [11] deals with PANC-1. As to the kind of experiment: Induction of cell cycle arrest in human PANC-1 cells assessed as accumulation of cells in S phase at 0.5 uM measured after 24 hrs by PI staining based flow cytometry method (reference value: 65%). The class given is functional.
The test system of data set [12] is SW-620. Nature of the data set: Induction of apoptosis in human SW-620 cells assessed as late apoptotic cells at 0.5 uM measured after 24 hrs by PI/Annexin V staining based flow cytometry assay (reference value: 3.66%). The format is functional.
Data set [13] is described as follows: Toxicity against Athymic nude mouse xenografted with SW-620 cells assessed as toxicity in kidney at 25 mg/kg per two days, po measured after 20 days by H and E staining method. The class given is organism-based. As to conditions: in vivo, 480 h, time 20 day. The method in brief:
as §1

Data set [14] deals with RKO. As to the kind of experiment: Induction of cell cycle arrest in human RKO cells assessed as accumulation of cells in S phase at 0.5 uM measured after 24 hrs by PI staining based flow cytometry method (reference value: 49.66%). The class given is functional.
Data set [15] has as its system RKO. As to the kind of experiment: Induction of cell cycle arrest in human RKO cells assessed as accumulation of cells in G1 phase at 0.5 uM measured after 24 hrs by PI staining based flow cytometry method (reference value: 39.54%). The format is functional.
Data set [16] can be described thus: Toxicity against Athymic nude mouse xenografted with SW-620 cells assessed as toxicity in heart at 25 mg/kg per two days, po measured after 20 days. The class given is organism-based. As to conditions: in vivo, 480 h, time 20 day. The method in brief:
as §1

The test system of data set [17] is RKO. As to the kind of experiment: Induction of apoptosis in human RKO cells assessed as necrotic cells at 0.5 uM measured after 24 hrs by PI/Annexin V staining based flow cytometry assay (reference value: 0.01%). The class given is functional.
For data set [18], the system named is SW-620. As to the kind of experiment: Induction of apoptosis in human SW-620 cells assessed as early apoptotic cells at 0.5 uM measured after 24 hrs by PI/Annexin V staining based flow cytometry assay (reference value: 2.41%). The class given is functional.
Data set [19] relates to SW-620. Nature of the data set: Induction of cell cycle arrest in human SW-620 cells assessed as accumulation of cells in G2 phase at 0.5 uM measured after 24 hrs by PI staining based flow cytometry method (reference value: 13.83%). The class given is functional.
Data set [20] deals with RKO. As to the kind of experiment: Induction of cell cycle arrest in human RKO cells assessed as accumulation of cells in G2 phase at 0.5 uM measured after 24 hrs by PI staining based flow cytometry method (reference value: 10.79%). The format is functional.
Another data set concerns MCF7. As to the kind of experiment: Antiproliferative activity against human MCF7 cells assessed as cell viability at 10 uM measured after 72 hrs by MTS method. The format is functional. As to conditions: read-out: Activity. The method in brief:
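Single-concentration screen at 10 µM for 72 h. Log-phase cells plated at 5×10^3–6×10^3 per well for 24 h before dosing, five replicate wells. Viability measured by MTS: 10% MTS in fresh medium, 30 min or more at 37 °C in dark, absorbance 490 nm.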

The subject of data set [21] is RKO. Nature of the data set: Induction of cell cycle arrest in human RKO cells assessed as reduction in Cyclin B1 expression at 0.5 to 1 uM measured after 24 hrs by western blot assay. As to conditions: dose 0.5-1 µM. The format is functional, cell-based. The method in brief:
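RKO or SW620 cells (4×10^5–5×10^5 per well) exposed to 0.5 or 1 μM or DMSO for 24 h. Lysed in SDS loading buffer, boiled, run on 8–15% SDS-PAGE and moved to PVDF. Blocked in 5% milk, probed overnight at 4 °C with anti-Cdc2 or anti-cyclin B1 (1:1000), β-actin as reference. HRP secondary and ECL detection. Done at least three times.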

The test system of data set [22] is RKO. Nature of the data set: Induction of apoptosis in human RKO cells assessed as early apoptotic cells at 0.5 uM measured after 24 hrs by PI/Annexin V staining based flow cytometry assay (reference value: 2.58%). The class given is functional.

`COc1ccc(S(=O)(=O)Nc2cccnc2Nc2ccc(O)cc2)cc1` [ABT-751]: in the data set on A549, the IC50 was determined as 1380 nM.

With `COc1ccc(S(=O)(=O)Nc2cccnc2-c2ccc(C#N)c(F)c2)cc1`, the Activity is 34.22% in the data set with PANC-1 [1]; “Dose-Dependent Effect” in the data set with HUVEC; 0.06% with SW-620 [2]; 1.04% in the data set on RKO [3]; “Non-Toxic” in data set [5]; “Dose-Dependent Effect” in the data set on RKO [8]. The Activity entry was “Dose-Dependent Effect” with SW-620 [9]; 42.53% in the data set on SW-620 [10]; 50.11% in the data set on PANC-1 [11]; 3.11% with SW-620 [12]; “Non-Toxic” in data set [13]; 46.37% with RKO [14]. Moreover, the Activity with RKO [15] is listed as 36.95%; in data set [16] it was “Non-Toxic”; with RKO [17], 0.03%; in the data set on SW-620 [18], 6.66%; with SW-620 [19] it was 14.44%; with RKO [20], 16.65%. The Activity in the data set with RKO [22] is listed as 24.47%. Also, the inhibition entry in data set [4] was “Active”. Besides, in the data set on RKO [6], the viability at 0.5 µM was found to be 74.5%. Besides, the inhibition result in [7] was “Dose-Dependent Effect”. The viability at 10 µM in the data set on MCF7 is greater than 70%. For the same molecule, the outcome with RKO [21] was Active.
